Thrombin inh = inhibitors of human thrombin; alpha-thrombin, Boc-VPR-AMC fluorogenic substrate cleavage; P00734; AID 1046; 220,000 compounds, 0.26% hits; inhibition, % at 5 µM;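 active = inhibition at or above 40%; inactive = inhibition below 40%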;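 note: 0% = enzyme with no compound and 100% = wells without enzyme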
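System – human alpha-thrombin protein · Reagent – Boc-VPR-AMC substrate, 15 µM final · Compound – 5 µM single dose in 0.2% DMSO · Schedule – reaction at room temperature · Technique – AMC fluorescence at 355 nm excitation and 460 nm emission · Read-out basis – % inhibition relative to enzyme controls and enzyme-free blanks · Control set – no-compound enzyme wells and no-enzyme blanks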
FXIa inh = inhibitors of human coagulation factor XIa; purified FXIa, Boc-Glu-Ala-Arg-AMC fluorogenic substrate; inhibition, % at 5 µM; P03951; 220,000 compounds, 0.14% hits;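 active = inhibition of at least 40%; inactive = inhibition below 40%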;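 note: fluorescence of freed AMC excited at 355 nm; 0% = enzyme without compound and 100% = no enzyme blank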
FXIIa inh 1536 = factor XIIa (human) inhibition; P00748; purified FXIIa, Boc-QGR-AMC fluorogenic substrate, 2 h; inhibition, % at 5 µM; 220,000 compounds, 0.3% hits; in the data active = inhibition above about 40%;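 note: 0% = enzyme with no compound and 100% = blank without enzyme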
Target sequence (P00748 20-372 limits assumed): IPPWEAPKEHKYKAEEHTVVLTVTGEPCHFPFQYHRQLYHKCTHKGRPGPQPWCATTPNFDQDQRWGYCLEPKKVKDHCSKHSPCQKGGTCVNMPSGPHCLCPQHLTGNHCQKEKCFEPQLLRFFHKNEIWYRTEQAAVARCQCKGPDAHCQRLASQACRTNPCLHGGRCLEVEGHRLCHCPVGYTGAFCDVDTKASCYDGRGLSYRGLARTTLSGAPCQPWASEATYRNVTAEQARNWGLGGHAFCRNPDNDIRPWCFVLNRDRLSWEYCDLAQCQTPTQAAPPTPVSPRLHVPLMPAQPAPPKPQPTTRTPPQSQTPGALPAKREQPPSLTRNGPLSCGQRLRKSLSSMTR
Target sequence (P00748 373-615 limits assumed): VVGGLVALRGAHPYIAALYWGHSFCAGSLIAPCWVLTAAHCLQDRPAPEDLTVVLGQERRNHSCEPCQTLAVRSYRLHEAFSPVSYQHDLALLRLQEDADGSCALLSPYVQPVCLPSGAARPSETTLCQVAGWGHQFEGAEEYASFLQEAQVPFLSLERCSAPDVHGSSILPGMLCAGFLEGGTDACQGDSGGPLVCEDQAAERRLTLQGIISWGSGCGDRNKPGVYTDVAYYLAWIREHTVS
hK5 inh = blocks human kallikrein 5 protease activity. Q9Y337. recombinant hK5, fluorogenic AMC substrate cleavage. inhibition, % at 5 µM. 210,000 compounds, 0.59% hits. AID 873;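 active = inhibition of 40% or more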;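 note: 0% = enzyme controls without compound and 100% = no-enzyme blanks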
Active calls of the source: *; x = not tested or not shown. Sampled rows, rich in hits. Any-hit rate of the full collection: about 1%.

SMILES	Thrombin inh	FXIa inh	FXIIa inh 1536	hK5 inh
CCCC(=O)N=C1SC2CS(=O)(=O)CC2N1c1ccc(CC)cc1 (stereo not given)	-6.4	26.3	41.4*	-8.6
O=C(O)CC1(CC(=O)NCc2ccncc2)CCCCC1	15.1	27.8	41.4*	37.0
C#CC(CC)(CC)NC(=S)Nc1cccc(C(C)=O)c1	0.9	-1.0	4.1	-7.2
CC(C)(C)C(=O)N1N=C(c2ccc(NS(C)(=O)=O)cc2)CC1c1cccs1 (stereo not given)	-2.5	-4.2	3.4	-11.3
COc1ccc(C(=O)Nc2ccccc2C(=O)O)cc1Cl	24.3	12.4	28.3	46.6*
c1ccc(N2CCN(c3nnc(Cc4cccnc4)c4ccccc34)CC2)nc1	5.3	-1.4	4.0	43.3*
Oc1ccc(NC(=S)Nc2ccc(O)cc2)cc1	-3.3	-3.6	8.1	-1.5
COc1ccccc1NC(=O)NCC(c1ccco1)N1CCCCC1 (stereo not given)	-11.1	-2.6	5.1	-7.3
CC(=O)c1ccc(O)c(CSC2=NCCS2)c1	66.8*	27.2	25.6	33.9
CCN(CC)CCCNCC(=O)Nc1ccc2c(c1)CCC2	0.8	-2.1	3.2	-0.2
CCCN1CCC(NCc2cn(C)nc2-c2ccc(Oc3ccccc3)cc2)CC1	1.4	20.9	34.4	45.0*
O=C1C2C3C=CC(C4CC34)C2C(=O)N1Cc1ccco1 (stereo not given)	-9.4	4.2	10.2	-11.4
CCn1c(SCC(=O)c2ccccc2)nnc1-c1cnccn1	15.7	17.6	4.5	42.8*
CC(C)CCNC(=O)C(=O)NCc1ccccc1	-1.4	7.2	6.7	-1.9
Cc1nc2c3ccccc3nc(NNC(=O)CCC(=O)NC3CCCC3)n2n1	5.2	-3.4	9.4	50.0*
CCSCc1nnc(SCC(=O)Nc2cccc(SC)c2)n1C	3.4	3.9	10.4	-17.6
Cc1cc2c(c(=O)n1C)C(Cc1ccccc1)C(C#N)=C(N)O2 (stereo not given)	-1.8	14.3	45.4*	11.1
CC1=NNC(=O)c2ccccc2O1	-0.5	0.1	10.2	0.4
NC(=O)C[n+]1cccc(CNC(=O)c2ccc(OC(F)F)cc2)c1	0.8	2.5	2.6	-1.7
NS(=O)(=O)c1ccc(NNC(=O)c2sccc2Cl)cc1	29.5	21.9	40.5*	29.3
CC(=O)N1CCc2c(sc(NC(=O)C3CC3)c2-c2nc3ccccc3s2)C1	-2.9	0.1	51.1*	-8.4
COC(=O)c1ccccc1NC(=O)Oc1ccc(C(C)C)cc1	20.9	8.7	12.6	52.4*
COc1cc2ccccc2cc1C(=O)NC(=S)Nc1cc(C(=O)O)ccc1C	-15.1	-0.7	98.9*	-4.0
O=C(CSc1nnc(COc2ccccc2)n1Cc1ccco1)c1ccc(F)cc1	-9.4	27.5	61.8*	-2.8
O=C(Nc1ccc(SC(F)F)cc1)c1ccccc1F	35.2	39.3	23.8	42.7*
SMILES	Thrombin inh	FXIa inh	FXIIa inh 1536	hK5 inh
C=CCN=C1CCCc2c1[nH]c1ccc(C)cc21	-1.9	-1.5	6.9	3.7
CCC(=O)N1CCN(c2ccc(NC(=O)c3cc4ccccc4o3)cc2Cl)CC1	-1.1	-1.2	1.3	2.3
CN1C(=O)C(O)(c2sc(N)nc2-c2ccccc2)c2ccccc21 (stereo not given)	12.8	-2.1	-2.8	56.0*
Cc1cc(C)n(CC2CC(=O)N(c3ccc(Cl)cc3)C2=O)n1 (stereo not given)	0.5	9.3	5.6	1.7
CC(=O)Nc1ccc(S(=O)(=O)NCCNc2ccccc2[N+](=O)[O-])cc1	-0.3	5.0	98.8*	1.2
CCOC(=O)CNC(=O)CSc1nnc(-c2ccc(OC)cc2)n1CC	-7.7	-1.7	5.8	-6.0
O=C(CN1CCN(Cc2ccccc2F)C1=O)NC1CCCC1	1.6	-5.3	8.3	1.4
CC(=O)c1c(C(C)=O)c(C)n(C(c2ccccc2)c2ccccc2)c1C	-2.8	-3.4	3.3	0.1
Cn1cccc1/C=C1\SC(=O)N(CC(=O)Nc2ccc(Cl)cc2)C1=O	4.1	2.4	12.8	-20.9
COC(=O)c1cc(CSc2nnc(NC3CCCCC3)s2)oc1C	16.8	5.8	22.0	42.0*
CCC(C)n1c(SCC(=O)NC(=O)Nc2ccc3c(c2)OCCO3)nc2ccccc2c1=O (stereo not given)	-1.8	-1.2	9.2	-2.6
Cc1noc(C)c1S(=O)(=O)N1CCC(C(=O)NCCC2=CCCCC2)CC1	-3.7	-9.3	1.1	-1.6
CCC(=O)N1c2ccccc2NC2=C(C(=O)CC(C)(C)C2)C1c1cccnc1 (stereo not given)	4.3	-4.1	6.7	-7.8
CCn1c(SCC(=O)Nc2cccnc2Cl)nnc1-c1ccccc1	25.1	8.1	105.9*	62.0*
CC12CCC(C(=O)N3CCCc4ccccc43)(OC1=O)C2(C)C (stereo not given)	-2.8	11.2	7.1	-9.8
COC(C/C=C/[C@H](O)COCc1ccccc1)OC	27.4	23.9	31.0	14.8
CC(=O)Nc1ccc(NC(=O)CCn2c(=S)oc3ccccc32)cc1	28.1	26.4	48.8*	19.1
COC(=O)c1ccc(=O)n(Cc2ccc3c(c2)OCO3)c1	-2.7	-5.7	-10.9	0.2
COc1cc(C(=O)ON=C2C(C)=CC(=O)C=C2C)cc(OC)c1OC	6.6	2.5	31.9	6.5
CC(=O)OCC1(C)CN(c2ccccc2)N(C(C)=O)C1=O (stereo not given)	-3.3	0.4	11.0	11.7
O=C(CN1CCCN(Cc2ccc(F)cc2Cl)C1=O)NC1CCCCCCC1	12.2	7.2	23.7	104.1*
Cc1noc(C)c1COc1ccc(C(=O)Nc2ccccc2)cc1	-11.3	-2.8	7.9	3.9
CCCC(C)NC(=O)Cc1ccccc1 (stereo not given)	3.7	4.3	45.2*	7.9
NNC(=S)NCc1ccc2c(c1)OCO2	-12.2	4.4	14.0	-13.5
O=C(NCc1ccc(-n2cccc2)cc1)c1cccc(F)c1	-4.8	-3.6	4.5	-4.2
SMILES	Thrombin inh	FXIa inh	FXIIa inh 1536	hK5 inh
O=C(CN1CCN(c2ccccn2)CC1)Nc1ccc(Oc2ccccc2)cc1	1.7	27.4	56.2*	-6.9
O=C(O)C1C2C=CC3(CN(Cc4ccncc4)C(=O)C13)O2 (stereo not given)	-6.3	-3.8	-4.0	-27.7
O=[N+]([O-])c1ccc(C2Nc3cccc4cccc(c34)N2)cc1	11.6	14.8	9.0	63.3*
O=[N+]([O-])c1cccc(C=Nc2cc3c(cc2Br)OCCO3)c1	12.4	7.9	-5.8	50.6*
CCOc1ccc(Cn2ccnc2)cc1[N+](=O)[O-]	14.0	10.4	15.4	114.8*
COc1ccccc1NC(=O)c1csc2c1CCCC2	2.9	1.1	1.8	63.1*
Cc1cc(OCC(=O)Nc2ccc(CN3CCCCC3)cc2)ccc1Cl	16.3	28.9	21.2	42.4*
CCCCn1c(SCC(=O)N2CCCc3ccccc32)nc2c1c(=O)n(C)c(=O)n2C	0.3	2.6	15.1	3.5
CCOc1ccc(OCC)c(NC(=O)C2CCCN(S(=O)(=O)c3cnc[nH]3)C2)c1 (stereo not given)	40.3*	8.7	4.8	11.2

Source: PubChem (PCMD)
